Source: article PMC3578425 (Pharmacological research : the official journal of the …, 2010)
“And” between values parts separate entries of the source, which are not always exact repeats. Equal values may be shown once. “Also recorded” adds a separate entry of the source. Read-outs that look alike come from different tables or passages of the source. Blank lines part the entries; values can stand above or below the compound they belong to.

Assays:
[1] = system: platelets isolated from P2Y1(−/−) mice; assay: [125I]MRS2500 binding to platelets isolated from P2Y1; set-up: species or system mouse
[2] = molecular target: P2Y1 receptors on mouse platelets (Mus musculus, UniProt P49650); assay: [125I]MRS2500 binding assay with intact washed mouse platelets
Procedure, shortened: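 Mouse washed platelets were prepared by differential centrifugation in Tyrode's buffer, pH 7.3, with 0.35% human serum albumin and apyrase (0.02 U/ml), held at 150,000 platelets/μl at 37°C. Platelet suspension (400 μl in 0.5 ml) was incubated 5 min with [125I]MRS2500 at 20°C or 37°C, with or without competitors. Samples were filtered on GF/C, washed five times with ice-cold buffer, and gamma-counted. Nonspecific binding was defined with 10 μM MRS2179.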

[3] = molecular target: P2Y1 receptors on human platelets (Homo sapiens, UniProt P47900); assay: [125I]MRS2500 binding assay with intact washed human platelets; conditions: for effect on [125I]MRS2500 binding: competing drug up to 100 μM
human P2Y1 receptor = human P2Y1 receptor (Homo sapiens, UniProt P47900); type: binding; conditions: for Ki: read-out: Ki, inhibition of [125I]MRS2500 binding, competition curves
P2Y1 receptor = conditions: read-out: Kd for the P2Y1 receptor; cited from earlier work
[4] = system: membranes from wild-type insect cells (empty vector-infected Sf9); assay: [125I]MRS2500 binding to membranes from empty vector-infected; conditions: wide range of membrane concentrations; nonspecific defined with 30 μM 2MeSADP
[5] = wild-type mouse platelets, 10 μM competitor
[6] = P2Y1 receptor-expressing Sf9 membranes
[7] = read-out: Ki, inhibition of [125I]MRS2500 binding, human platelets, competition
[8] = approximately 0.3 nM [125I]MRS2500, 300 ng membranes, data not shown
[9] = human platelets, 37°C, data not shown

human P2Y1 receptor, sequence (P47900 whole entry): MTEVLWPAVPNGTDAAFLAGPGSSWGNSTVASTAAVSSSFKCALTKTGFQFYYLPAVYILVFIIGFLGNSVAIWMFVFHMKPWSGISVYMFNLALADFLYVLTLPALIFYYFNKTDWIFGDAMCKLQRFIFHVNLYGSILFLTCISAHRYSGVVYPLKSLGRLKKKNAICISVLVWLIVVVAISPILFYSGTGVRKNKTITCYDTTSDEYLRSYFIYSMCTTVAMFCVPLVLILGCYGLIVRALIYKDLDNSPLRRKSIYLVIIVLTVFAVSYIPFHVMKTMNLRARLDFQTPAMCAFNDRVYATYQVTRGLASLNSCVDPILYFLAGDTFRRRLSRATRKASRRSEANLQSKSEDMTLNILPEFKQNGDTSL
P2Y1 receptors on human platelets, sequence (P47900 whole entry): as above
P2Y1 receptors on mouse platelets, sequence (P49650 whole entry): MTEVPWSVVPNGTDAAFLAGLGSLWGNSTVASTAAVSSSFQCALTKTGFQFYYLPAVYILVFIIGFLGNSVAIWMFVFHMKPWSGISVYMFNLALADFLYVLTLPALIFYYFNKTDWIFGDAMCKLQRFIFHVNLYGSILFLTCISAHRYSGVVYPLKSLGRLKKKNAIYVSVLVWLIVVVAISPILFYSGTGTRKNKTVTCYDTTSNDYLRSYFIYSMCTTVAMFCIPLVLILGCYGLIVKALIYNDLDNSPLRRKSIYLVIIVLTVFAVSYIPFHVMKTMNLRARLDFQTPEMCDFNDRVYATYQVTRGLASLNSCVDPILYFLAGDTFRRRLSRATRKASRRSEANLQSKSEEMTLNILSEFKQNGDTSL

Compound: CSc1nc(N)c2ncn([C@@H]3O[C@H](COP(=O)(O)OP(=O)(O)O)[C@@H](O)[C@H]3O)c2n1 [2MeSADP, 2-methylthio-adenosine 5′-diphosphate, reference compound]
effect on residual [125I]MRS2500 binding ([1]; high concentration of competitor): not inhibited
effect on [125I]MRS2500 binding [2, 5]: inhibited

Compound: Nc1ncnc2c1ncn2[C@@H]1O[C@H](COP(=O)(O)CP(=O)(O)OP(=O)(O)O)[C@@H](O)[C@H]1O [!!MeATP, reference compound]
effect on [125I]MRS2500 binding ([3]; human platelets): Little effect

Compound: Nc1ncnc2c1ncn2[C@@H]1O[C@H](COP(=O)(O)OP(O)(O)=S)[C@@H](O)[C@H]1O [ADP!S, reference compound]
Ki (human P2Y1 receptor; [6]): 1750 ± 750 nM

Compound: Nc1ncnc2c1ncn2[C@@H]1O[C@H](COP(=O)(O)OP(=O)(O)O)[C@@H](O)[C@H]1O [ADP, reference compound]
Ki (human P2Y1 receptor; [6]): 625 ± 37 nM
Ki [3, 7]: 15400 ± 9000 nM
effect on [125I]MRS2500 binding ([2]; wild-type mouse platelets, 100 μM competitor): inhibited

Compound: CSCCNc1nc(SCCC(F)(F)F)nc2c1ncn2[C@@H]1O[C@H](COP(=O)(O)OP(=O)(O)C(Cl)(Cl)P(=O)(O)O)[C@@H](O)[C@H]1O [ARC-69931MX, [dichloro-[[[(2R,3S,4R,5R)-3,4-dihydroxy-5-[6-(2-methylsulfanylethylamino)-2-(3,3,3-trifluoropropylsulfanyl)purin-9-yl]oxolan-2-yl]methoxy-hydroxyphosphoryl]oxy-hydroxyphosphoryl]methyl]phosphonic acid, reference compound]
effect on [125I]MRS2500 binding ([3]; human platelets): Little effect
effect on [125I]MRS2500 binding [2, 5]: no effect

Compound: CNc1ncnc2c1ncn2[C@H]1C[C@H](OP(=O)(O)O)[C@@H](COP(=O)(O)O)O1 [MRS2179]
Kd (P2Y1 receptor): ~100 nM
Ki [3]: 72.5 ± 17 nM
effect on [125I]MRS2500 binding [2, 5]: inhibited

Compound: CNc1nc(Cl)nc2c1ncn2[C@H]1C[C@H](OP(=O)(O)O)[C@]2(COP(=O)(O)O)C[C@H]12 [MRS2279, 2-chloro-N^6-methyl-(N)-methanocarba-2′-deoxyadenosine-3′,5′-bisphosphate]
Kd (P2Y1 receptor): ~10 nM

Compound: O=c1ccn([C@@H]2O[C@H](COP(=O)(O)OP(=O)(O)OP(=O)(O)O)[C@@H](O)[C@H]2O)c(=O)[nH]1 [UTP, reference compound]
effect on [125I]MRS2500 binding (human P2Y1 receptor; concentrations up to 30 μM): no effect

Compound: CNc1nc(I)nc2c1ncn2[C@H]1C[C@H](OP(=O)(O)O)[C@]2(COP(=O)(O)O)C[C@H]12 [[^125I]MRS2500, 2-iodo-N^6-methyl-(N)-methanocarba-2′-deoxyadenosine-3′,5′-bisphosphate]
specific binding of [125I]MRS2500 [1]: not observed
time steady-state binding was maintained (human P2Y1 receptor; [8]): at least 40 min
time to steady state binding (human P2Y1 receptor; [8]): ≤ 20 min
Kd (human P2Y1 receptor; read-out: Kd, saturation binding of [125I]MRS2500, P2Y1 receptor-expressing Sf9 membranes, 4°C, one-site binding): 1.1 ± 0.3 nM
Bmax for P2Y1 receptor expression in Sf9 cells (human P2Y1 receptor; saturation binding of [125I]MRS2500): 13.3 ± 2.2 pmol/mg membrane protein
Bmax (binding sites) ([3]; human platelets, 20°C, data not shown): 147 sites/platelet
Bmax ([3]; human platelets, 37°C): 151 sites/platelet and 151 ± 1 sites/platelet
time binding was stable [3, 9]: at least 15 min
time to apparent steady state binding [3, 9]: 60 to 90 s
time to steady state binding ([3]; intact washed platelets (human or mouse), 20°C or 37°C): ≤ 5 min
Kd ([3]; read-out: Kd, saturation binding of [125I]MRS2500, human platelets, 37°C): 0.61 nM
Bmax ([2]; mouse platelets, 20°C, data not shown): 253 sites/platelet
Kd ([2]; read-out: Kd, saturation binding of [125I]MRS2500, mouse platelets, 20°C, data not shown): 0.5 nM
Bmax ([2]; wild-type mouse platelets, 37°C): 229 sites/platelet and 229 ± 23 sites/platelet
specific binding of radioligand [4]: did not specifically bind; also recorded: no specific binding

Now from value to compound:

effect on [125I]MRS2500 binding [2, 5]: inhibited
Compound: CSc1nc(N)c2ncn([C@H]3[C@H](O)[C@H](O)[C@@]4(COP(=O)(O)OP(=O)(O)O)C[C@H]34)c2n1 [MRS2365, (1′S,2′R,3′S,4′R,5′S)-4-[(6-amino-2-methylthio-9H-purin-9-yl)-1-diphosphoryloxymethyl]bicyclo[3.1.0]hexane-2,3-diol]

Ki [3, 7]: 1.2 ± 0.15 nM
Compound: CNc1nc(I)nc2c1ncn2[C@H]1C[C@H](OP(=O)(O)O)[C@]2(COP(=O)(O)O)C[C@H]12 [MRS2500, 2-iodo-N^6-methyl-(N)-methanocarba-2′-deoxyadenosine 3′,5′-bisphosphate]
